According to ChEMBL document CHEMBL5674876, “Epigenetic Activation of Pro-angiogenic Signaling Pathways in Human Endothelial Progenitors Increases Vasculogenesis” (Stem Cell Reports, 2017):
Active and inactive are the calls of the source. No cut-off for these calls is given here.

Key:
HUVEC [1] = assay: Effect on human umbilical cord derived endothelial colony forming cells assessed as increase in H3K4me3 level in presence of panobinostat measured after removal of drug by qRT-PCR analysis; format: functional, cell-based
[2] = target: Histone-lysine N-methyltransferase EZH2 (Homo sapiens) (UniProt Q15910); assay: Inhibition of EZH2 in human umbilical cord derived endothelial colony forming cells assessed as decrease in H3K27me2 level at 0.01 to 5 uM by Western blotting analysis; format: cell-based; details: Umbilical cord derived endothelial colony forming cell, dose 0.01-5 µM, time 24-72 hrs, TDE = time-dependent effect
Histone-lysine N-methyltransferase EZH2 (Homo sapiens), sequence (Q15910 whole entry, looked up): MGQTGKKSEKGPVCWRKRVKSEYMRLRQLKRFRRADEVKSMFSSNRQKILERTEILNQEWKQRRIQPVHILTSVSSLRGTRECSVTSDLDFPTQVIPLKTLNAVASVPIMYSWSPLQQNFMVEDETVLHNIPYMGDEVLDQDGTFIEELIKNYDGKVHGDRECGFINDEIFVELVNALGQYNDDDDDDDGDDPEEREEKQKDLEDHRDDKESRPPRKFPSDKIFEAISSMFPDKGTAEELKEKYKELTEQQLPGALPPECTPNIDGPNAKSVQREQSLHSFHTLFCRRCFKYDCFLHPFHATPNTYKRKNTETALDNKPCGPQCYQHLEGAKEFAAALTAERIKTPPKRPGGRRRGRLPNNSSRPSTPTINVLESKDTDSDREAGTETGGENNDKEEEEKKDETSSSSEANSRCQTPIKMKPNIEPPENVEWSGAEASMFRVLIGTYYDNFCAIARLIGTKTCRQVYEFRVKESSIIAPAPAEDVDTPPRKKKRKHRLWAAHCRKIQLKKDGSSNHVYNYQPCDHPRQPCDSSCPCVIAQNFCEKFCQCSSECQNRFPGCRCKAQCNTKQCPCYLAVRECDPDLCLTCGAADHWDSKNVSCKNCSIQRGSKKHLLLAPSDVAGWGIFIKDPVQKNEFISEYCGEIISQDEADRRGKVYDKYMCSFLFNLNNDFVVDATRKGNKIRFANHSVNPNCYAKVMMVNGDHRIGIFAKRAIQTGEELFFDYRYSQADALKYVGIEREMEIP
How it was run: (§1)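 Human cord-blood ECFC clones, at least three independent, passages 3–6, grown in EGM-2 with 10% FBS. Histone methylation marks were assessed by western blot, with total histone H3 and H4 as loading controls.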

[3] = target: Histone-lysine N-methyltransferase EZH2 (Homo sapiens) (UniProt Q15910); assay: Inhibition of EZH2 in human umbilical cord derived endothelial colony forming cells assessed as decrease in H3K27me2 level for 24 to 72 hrs by Western blotting analysis; format: cell-based; details: Umbilical cord derived endothelial colony forming cell, dose 0.01-5 µM, time 24-72 hrs; how it was run: as §1
[4] = target: Histone-lysine N-methyltransferase EZH2 (Homo sapiens) (UniProt Q15910); assay: Inhibition of EZH2 in human umbilical cord derived endothelial colony forming cells assessed as decrease in H3K27me1 level at 0.01 to 5 uM measured after 24 to 72 hrs by Western blotting analysis; format: cell-based; details: Umbilical cord derived endothelial colony forming cell, dose 0.01-5 µM, time 24-72 hrs; how it was run: as §1
[5] = target: Histone-lysine N-methyltransferase EZH2 (Homo sapiens) (UniProt Q15910); assay: Inhibition of EZH2 in human umbilical cord derived endothelial colony forming cells assessed as decrease in H3K4me3 level at 0.01 to 5 uM measured after 24 to 72 hrs by Western blotting analysis; format: cell-based; details: Umbilical cord derived endothelial colony forming cell, dose 0.01-5 µM, time 24-72 hrs; how it was run: as §1
[6] = target: Histone-lysine N-methyltransferase EZH2 (Homo sapiens) (UniProt Q15910); assay: Inhibition of EZH2 in human umbilical cord derived endothelial colony forming cells assessed as decrease in H3K9me3 level at 0.01 to 5 uM measured after 24 to 72 hrs by Western blotting analysis; format: cell-based; details: Umbilical cord derived endothelial colony forming cell, dose 0.01-5 µM, time 24-72 hrs; how it was run: as §1
[7] = target: Histone-lysine N-methyltransferase EZH2 (Homo sapiens) (UniProt Q15910); assay: Inhibition of EZH2 in human umbilical cord derived endothelial colony forming cells assessed as decrease in H4K20me3 level at 0.01 to 5 uM measured after 24 to 72 hrs by Western blotting analysis; format: cell-based; details: Umbilical cord derived endothelial colony forming cell, dose 0.01-5 µM, time 24-72 hrs; how it was run: as §1
[8] = target: Histone acetyltransferase p300 (Homo sapiens) (UniProt Q09472); assay: Inhibition of acetyl transferase P300 in human umbilical cord derived endothelial colony forming cells assessed as decrease in protein level by Western blotting analysis; format: cell-based; details: Umbilical cord derived endothelial colony forming cell
Histone acetyltransferase p300 (Homo sapiens), sequence (Q09472 whole entry): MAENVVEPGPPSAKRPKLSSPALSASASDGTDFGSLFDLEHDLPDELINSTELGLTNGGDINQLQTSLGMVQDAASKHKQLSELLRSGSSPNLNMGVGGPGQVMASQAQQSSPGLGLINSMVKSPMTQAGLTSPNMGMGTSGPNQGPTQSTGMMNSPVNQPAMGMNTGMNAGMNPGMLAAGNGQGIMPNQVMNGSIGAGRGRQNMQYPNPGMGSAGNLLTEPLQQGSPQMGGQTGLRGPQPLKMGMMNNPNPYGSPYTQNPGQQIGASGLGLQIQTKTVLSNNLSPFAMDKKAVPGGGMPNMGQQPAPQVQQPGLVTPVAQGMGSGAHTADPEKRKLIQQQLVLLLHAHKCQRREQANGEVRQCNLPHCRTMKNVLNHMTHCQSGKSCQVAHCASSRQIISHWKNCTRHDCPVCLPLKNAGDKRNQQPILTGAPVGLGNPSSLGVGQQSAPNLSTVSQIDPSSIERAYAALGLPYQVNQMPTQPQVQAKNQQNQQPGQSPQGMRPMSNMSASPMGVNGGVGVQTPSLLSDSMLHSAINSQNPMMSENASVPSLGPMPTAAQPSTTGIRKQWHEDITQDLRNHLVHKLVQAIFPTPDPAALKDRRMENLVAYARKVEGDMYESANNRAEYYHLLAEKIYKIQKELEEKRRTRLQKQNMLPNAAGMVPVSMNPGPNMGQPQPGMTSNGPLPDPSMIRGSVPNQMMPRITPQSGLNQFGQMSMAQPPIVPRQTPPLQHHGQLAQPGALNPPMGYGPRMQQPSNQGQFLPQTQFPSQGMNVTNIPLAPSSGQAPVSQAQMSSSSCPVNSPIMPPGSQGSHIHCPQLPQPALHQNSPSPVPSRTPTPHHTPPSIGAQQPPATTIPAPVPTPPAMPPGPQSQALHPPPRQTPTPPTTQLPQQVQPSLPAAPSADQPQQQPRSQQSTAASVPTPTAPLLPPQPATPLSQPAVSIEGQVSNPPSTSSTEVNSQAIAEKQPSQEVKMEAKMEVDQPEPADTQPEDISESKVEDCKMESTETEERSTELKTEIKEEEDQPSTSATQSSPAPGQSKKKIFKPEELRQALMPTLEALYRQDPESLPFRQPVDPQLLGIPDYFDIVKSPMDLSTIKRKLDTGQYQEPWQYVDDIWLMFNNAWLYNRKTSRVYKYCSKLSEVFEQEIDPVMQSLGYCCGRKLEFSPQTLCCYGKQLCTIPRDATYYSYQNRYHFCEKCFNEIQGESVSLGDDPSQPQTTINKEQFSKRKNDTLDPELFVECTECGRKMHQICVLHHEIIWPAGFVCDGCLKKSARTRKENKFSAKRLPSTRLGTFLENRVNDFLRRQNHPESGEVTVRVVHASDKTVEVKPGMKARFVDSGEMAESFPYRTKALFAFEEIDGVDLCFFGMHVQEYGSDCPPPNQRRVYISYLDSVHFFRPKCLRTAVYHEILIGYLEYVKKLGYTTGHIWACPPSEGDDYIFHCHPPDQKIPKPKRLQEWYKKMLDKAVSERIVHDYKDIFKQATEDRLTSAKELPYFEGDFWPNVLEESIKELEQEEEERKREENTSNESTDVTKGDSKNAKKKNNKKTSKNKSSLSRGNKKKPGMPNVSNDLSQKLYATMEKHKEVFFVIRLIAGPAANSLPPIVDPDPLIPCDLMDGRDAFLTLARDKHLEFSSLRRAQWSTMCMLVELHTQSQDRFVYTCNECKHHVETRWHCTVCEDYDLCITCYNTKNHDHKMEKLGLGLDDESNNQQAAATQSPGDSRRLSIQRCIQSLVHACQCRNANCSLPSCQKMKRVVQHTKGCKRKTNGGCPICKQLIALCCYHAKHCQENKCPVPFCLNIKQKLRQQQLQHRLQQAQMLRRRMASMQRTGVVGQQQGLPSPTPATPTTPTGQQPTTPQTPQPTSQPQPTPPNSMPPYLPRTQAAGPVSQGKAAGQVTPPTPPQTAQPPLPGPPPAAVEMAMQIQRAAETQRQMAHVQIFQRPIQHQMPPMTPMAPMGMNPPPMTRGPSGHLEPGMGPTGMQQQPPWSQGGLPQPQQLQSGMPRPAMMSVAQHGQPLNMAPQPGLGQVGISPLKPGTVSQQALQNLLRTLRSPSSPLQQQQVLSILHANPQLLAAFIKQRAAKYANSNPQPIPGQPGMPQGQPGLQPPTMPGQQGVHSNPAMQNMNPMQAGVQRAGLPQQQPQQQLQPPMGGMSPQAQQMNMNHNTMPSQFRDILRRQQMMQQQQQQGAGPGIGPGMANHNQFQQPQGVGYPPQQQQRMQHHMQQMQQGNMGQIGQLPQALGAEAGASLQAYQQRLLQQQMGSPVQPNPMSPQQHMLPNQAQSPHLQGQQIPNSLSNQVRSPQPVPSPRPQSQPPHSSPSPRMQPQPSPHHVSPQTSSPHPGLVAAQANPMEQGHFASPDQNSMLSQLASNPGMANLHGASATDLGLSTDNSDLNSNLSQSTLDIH
How it was run: (§2)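 Cord-blood ECFCs were treated with an EZH2 inhibitor at 5 μM for 72 hr, then an HDAC inhibitor at 10 nM for 2 hr, or with vehicle. Levels of the epigenetic enzymes were read by western blot, with tubulin as loading control.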

[9] = target: Histone deacetylase 1 (Homo sapiens) (UniProt Q13547); assay: Inhibition of deacetylase HDAC1 in human umbilical cord derived endothelial colony forming cells assessed as decrease in protein level by Western blotting analysis; format: cell-based; details: Umbilical cord derived endothelial colony forming cell; how it was run: as §2
[10] = tested on: Umbilical cord derived endothelial colony forming cell; assay: Inhibition of H3K27 demethylase UTX in human umbilical cord derived endothelial colony forming cells assessed as decrease in protein level by Western blotting analysis; format: cell-based; how it was run: as §2
[11] = tested on: Umbilical cord derived endothelial colony forming cell; assay: Inhibition of H3K9 methyltransferase G9a in human umbilical cord derived endothelial colony forming cells assessed as decrease in protein level by Western blotting analysis; format: cell-based; how it was run: as §2
[12] = target: DNA (cytosine-5)-methyltransferase 1 (Homo sapiens) (UniProt P26358); assay: Inhibition of DNMT1 in human umbilical cord derived endothelial colony forming cells assessed as decrease in protein level by Western blotting analysis; format: cell-based; details: Umbilical cord derived endothelial colony forming cell
DNA (cytosine-5)-methyltransferase 1 (Homo sapiens), sequence (P26358 whole entry): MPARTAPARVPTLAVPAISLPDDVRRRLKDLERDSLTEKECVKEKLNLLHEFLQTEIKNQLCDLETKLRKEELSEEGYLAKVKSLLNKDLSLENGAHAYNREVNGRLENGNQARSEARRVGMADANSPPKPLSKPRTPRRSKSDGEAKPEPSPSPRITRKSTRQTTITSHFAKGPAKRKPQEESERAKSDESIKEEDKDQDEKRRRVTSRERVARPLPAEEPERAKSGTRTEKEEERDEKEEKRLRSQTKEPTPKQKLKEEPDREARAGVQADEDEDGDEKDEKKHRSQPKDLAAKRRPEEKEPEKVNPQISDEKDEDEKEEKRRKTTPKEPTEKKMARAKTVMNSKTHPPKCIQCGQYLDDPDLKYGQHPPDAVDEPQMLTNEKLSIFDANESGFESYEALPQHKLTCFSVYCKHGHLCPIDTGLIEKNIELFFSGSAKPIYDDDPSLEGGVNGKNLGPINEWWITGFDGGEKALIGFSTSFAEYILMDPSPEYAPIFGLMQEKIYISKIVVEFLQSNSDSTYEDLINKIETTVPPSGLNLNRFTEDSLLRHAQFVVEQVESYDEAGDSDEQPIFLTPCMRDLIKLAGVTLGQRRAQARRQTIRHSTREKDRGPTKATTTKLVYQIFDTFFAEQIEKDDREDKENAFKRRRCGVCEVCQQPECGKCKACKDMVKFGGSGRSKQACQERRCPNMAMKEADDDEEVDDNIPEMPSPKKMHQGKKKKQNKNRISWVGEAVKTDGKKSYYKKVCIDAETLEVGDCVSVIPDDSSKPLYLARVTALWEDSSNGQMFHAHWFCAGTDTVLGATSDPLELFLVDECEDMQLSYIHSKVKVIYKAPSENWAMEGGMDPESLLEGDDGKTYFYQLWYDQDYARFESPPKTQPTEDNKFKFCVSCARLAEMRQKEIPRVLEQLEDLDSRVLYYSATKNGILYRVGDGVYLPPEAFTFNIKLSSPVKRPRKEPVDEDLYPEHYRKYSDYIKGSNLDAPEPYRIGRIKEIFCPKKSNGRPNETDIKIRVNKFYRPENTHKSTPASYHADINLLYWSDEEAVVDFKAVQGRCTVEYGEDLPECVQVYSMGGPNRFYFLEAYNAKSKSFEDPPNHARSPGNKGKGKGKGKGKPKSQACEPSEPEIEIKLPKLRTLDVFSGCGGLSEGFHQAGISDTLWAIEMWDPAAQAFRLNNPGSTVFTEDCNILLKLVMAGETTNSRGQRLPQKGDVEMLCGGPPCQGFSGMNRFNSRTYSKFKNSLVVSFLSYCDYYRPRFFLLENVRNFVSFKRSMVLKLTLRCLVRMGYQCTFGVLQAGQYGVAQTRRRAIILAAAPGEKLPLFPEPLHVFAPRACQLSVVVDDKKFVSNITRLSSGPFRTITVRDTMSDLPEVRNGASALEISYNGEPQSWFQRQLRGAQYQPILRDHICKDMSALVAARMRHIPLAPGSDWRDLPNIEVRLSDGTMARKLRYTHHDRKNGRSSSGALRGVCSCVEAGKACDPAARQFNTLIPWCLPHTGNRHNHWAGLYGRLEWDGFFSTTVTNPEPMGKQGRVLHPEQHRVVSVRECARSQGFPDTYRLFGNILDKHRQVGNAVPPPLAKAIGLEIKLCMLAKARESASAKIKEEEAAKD

HUVEC [13] = assay: Effect on pro-angiogenic property in human umbilical cord derived endothelial colony forming cells assessed as cell migration treated for 72 hrs measured by crystal violet staining analysis based gap closure assay; format: functional; details: dose 0.1-5 µM
HUVEC [14] = assay: Effect on pro-angiogenic property in human umbilical cord derived endothelial colony forming cells assessed as formation of capillary network on matrigel; format: functional, cell-based; details: dose 0.01-5 µM
How it was run: (§3)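 Drug- or vehicle-pretreated ECFCs seeded at 5,000 cells/well on phenol-red-free growth-factor-reduced Matrigel in duplicate; after 24 hr stained with 5 μg/mL calcein 5 min at 37°C, imaged at 2.5×. Total tube length expressed as percentage of vehicle control ±SEM, three independent experiments.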

HUVEC [15] = assay: Effect on pro-angiogenic property in human umbilical cord derived endothelial colony forming cells assessed as increase in cell migration treated at 5 uM for 72 hrs in presence of panobinostat measured by crystal violet staining analysis based gap closure assay; format: functional
HUVEC [16] = assay: Effect on pro-angiogenic property in human umbilical cord derived endothelial colony forming cells assessed as formation of capillary network on matrigel at 5 uM for 72 hrs in presence of panobinostat; format: functional, cell-based; how it was run: as §3
HUVEC [17] = assay: Resistance to induction of cell apoptosis in human umbilical cord derived endothelial colony forming cells in presence of panobinostat by annexin V staining analysis; format: functional, cell-based
How it was run: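 ECFCs were pretreated with the epigenetic drugs or vehicle and kept in serum-containing EGM-2. Apoptosis was scored by flow cytometry after annexin V and 7-AAD staining. Values are expressed as percentage of vehicle-treated control, mean ±SEM, three independent experiments each in duplicate.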

HUVEC [18] = assay: Resistance to serum induced starvation of cell apoptosis in human umbilical cord derived endothelial colony forming cells grown in EBM2 medium measured in presence of panobinostat by annexin V staining analysis; format: functional, cell-based
How it was run: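 Drug- or vehicle-pretreated ECFCs were serum-starved overnight (16 hr) in EBM-2 lacking supplements. Cells were then suspended in annexin V binding buffer, stained with annexin V and 7-AAD, and analysed by flow cytometry. Values are percentage of vehicle control ±SEM, n = 3 experiments in duplicate.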

[19] = tested on: Umbilical cord derived endothelial colony forming cell; assay: Activation of WNT pro-angiogenic pathway in human umbilical cord derived endothelial colony forming cells by measuring DKK3 level at 5 uM for 72 hrs in presence of panobinostat for 2 hrs by qRT-PCR analysis; format: cell-based; details: filed as activator
[20] = tested on: Umbilical cord derived endothelial colony forming cell; assay: Activation of WNT pro-angiogenic pathway in human umbilical cord derived endothelial colony forming cells by measuring WNT5A level in presence of panobinostat by qRT-PCR analysis; format: cell-based; details: filed as activator
[21] = tested on: Umbilical cord derived endothelial colony forming cell; assay: Activation of WNT pro-angiogenic pathway in human umbilical cord derived endothelial colony forming cells by measuring WNT9A level in presence of panobinostat by qRT-PCR analysis; format: cell-based; details: filed as activator
[22] = tested on: Umbilical cord derived endothelial colony forming cell; assay: Activation of WNT pro-angiogenic pathway in human umbilical cord derived endothelial colony forming cells by measuring WNT4 level in presence of panobinostat by qRT-PCR analysis; format: cell-based; details: filed as activator
[23] = tested on: Umbilical cord derived endothelial colony forming cell; assay: Activation of WNT pro-angiogenic pathway in human umbilical cord derived endothelial colony forming cells by measuring WNT11 level in presence of panobinostat by qRT-PCR analysis; format: cell-based; details: filed as activator
[24] = tested on: Umbilical cord derived endothelial colony forming cell; assay: Activation of WNT pro-angiogenic pathway in human umbilical cord derived endothelial colony forming cells by measuring FZD2 level in presence of panobinostat by qRT-PCR analysis; format: cell-based; details: filed as activator
[25] = tested on: Umbilical cord derived endothelial colony forming cell; assay: Activation of WNT pro-angiogenic pathway in human umbilical cord derived endothelial colony forming cells by measuring FZD1 level in presence of panobinostat by qRT-PCR analysis; format: cell-based; details: filed as activator
[26] = tested on: Umbilical cord derived endothelial colony forming cell; assay: Activation of WNT pro-angiogenic pathway in human umbilical cord derived endothelial colony forming cells by measuring FZD5 level in presence of panobinostat by qRT-PCR analysis; format: cell-based; details: filed as activator
[27] = tested on: Umbilical cord derived endothelial colony forming cell; assay: Activation of WNT pro-angiogenic pathway in human umbilical cord derived endothelial colony forming cells by measuring FZD7 level in presence of panobinostat by qRT-PCR analysis; format: cell-based; details: filed as activator

CCCc1cc(C)[nH]c(=O)c1CNC(=O)c1cc(-c2ccnc(N3CCN(C)CC3)c2)cc2c1cnn2C(C)C
Activity (HUVEC [1]): Active
inhibition [2]: Tde
inhibition [3]: Dose-Dependent Effect
inhibition [4]: inactive
inhibition [5]: inactive
inhibition [6]: inactive
inhibition [7]: inactive
inhibition [8]: inactive
inhibition [9]: inactive
inhibition [10]: inactive
inhibition [11]: inactive
inhibition [12]: inactive
Activity (HUVEC [13]): Dose-Dependent Effect
Activity (HUVEC [14]): Dose-Dependent Effect
Activity (HUVEC [15]): Active
Activity (HUVEC [16]): Active
Activity (HUVEC [17]): Active
Activity (HUVEC [18]): Active
Activity [19]: Active
Activity [20]: Active
Activity [21]: Active
Activity [22]: Active
Activity [23]: Active
Activity [24]: Active
Activity [25]: Active
Activity [26]: Active
Activity [27]: Active
